From PubChem BioAssay
Compounds with a hit are over-represented: about 4.3% of the library has one in this group of screens.
MC4R antag cAMP: human MC4R antagonism in cAMP assay. P32245. MC4R-expressing cells, MTII-stimulated cAMP, LANCE TR-FRET. inhibition, % at 6.5 µM. 360,000 tested, 0.48% active. AID 540295;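 active = inhibition above its plate's cutoff, the mean of tested wells on that plate plus 3 SD, cut at about 29% in these data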
Target sequence (P32245 whole entry, looked up): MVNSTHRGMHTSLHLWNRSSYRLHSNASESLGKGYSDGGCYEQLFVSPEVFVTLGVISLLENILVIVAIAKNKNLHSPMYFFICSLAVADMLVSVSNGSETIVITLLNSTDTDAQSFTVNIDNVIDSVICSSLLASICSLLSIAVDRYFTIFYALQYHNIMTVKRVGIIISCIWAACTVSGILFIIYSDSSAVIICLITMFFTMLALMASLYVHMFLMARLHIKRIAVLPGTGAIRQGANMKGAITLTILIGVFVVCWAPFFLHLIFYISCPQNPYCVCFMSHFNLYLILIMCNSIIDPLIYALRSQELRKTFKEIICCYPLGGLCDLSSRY
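System: U2OS cells stably expressing human melanocortin 4 receptor (MC4R). Reagent: Melanotan II challenge after compound preincubation. Doses: 6.5 µM. Times: 30-min compound, 1-h challenge, 1-h detection, room temperature. Measured by: TR-FRET with Eu-cAMP and labeled anti-cAMP, 671 nm. Replicates: singlicate.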
MC4R barr agon: activates human MC4R beta-arrestin recruitment. activation, % at 8.9 µM. AID 540308. U2OS MC4R beta-arrestin complementation, luminescence; percent of melanotan II response, DMSO zero. 360,000 tested, 0.98% active;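 active = activation above a per-plate cutoff, the mean activation of sample wells on that plate plus 3 SD, cut at about 8% in these data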
TAAR1 ag: agonists of human TAAR1. Q96RJ0. CHO RD-HGA16 TAAR1, Fluo-8 calcium fluorescence; vehicle wells 0%, saturating PEA agonist 100%. 360,000 tested, 0.99% active. activation, % at 3 µM;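 active = activation above the mean activation of all test compounds in the run plus 3 SD, cut at about 38% in these data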
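Assay system – CHO-derived RD-HGA16 cells with stable Gα16 and human TAAR1 · Compound dosing – one-point dosing at 3 µM (nominal) · Incubation – 17-24 h seeding, 75 min 37 °C dye, 30 min RT · Measured by – kinetic Fluo-8 calcium fluorescence · Control set – DMSO vehicle as 0%, PEA at EC100 as 100% · Repeats – single well for each compound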
B2AR ag: agonists of human beta-2 adrenergic receptor inducing internalization; Am2.2-beta2AR cells, FAP receptor internalization, flow cytometry; response, % (concentration not given with the values); 340,000 tested, 0.43% active; AID 504454;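 active = response above a set limit, near 3 SD of response in nonfluorescent compounds, cut at about 42% in these data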
Target sequence (P07550 whole entry, looked up): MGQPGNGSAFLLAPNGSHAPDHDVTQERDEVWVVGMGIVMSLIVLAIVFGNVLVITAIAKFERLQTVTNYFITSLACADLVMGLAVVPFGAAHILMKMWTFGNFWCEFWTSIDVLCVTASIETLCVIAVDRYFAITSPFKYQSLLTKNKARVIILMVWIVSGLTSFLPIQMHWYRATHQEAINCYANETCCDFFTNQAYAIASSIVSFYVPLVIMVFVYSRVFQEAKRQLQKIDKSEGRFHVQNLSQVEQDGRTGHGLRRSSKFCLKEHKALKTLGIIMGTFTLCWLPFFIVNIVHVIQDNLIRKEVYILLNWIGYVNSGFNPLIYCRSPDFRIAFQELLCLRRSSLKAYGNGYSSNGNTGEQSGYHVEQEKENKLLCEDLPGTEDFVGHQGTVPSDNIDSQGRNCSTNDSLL
TAAR1 antag: antagonists of human TAAR1; CHO RD-HGA16 TAAR1, Fluo-8 calcium fluorescence, antagonist; 360,000 tested, 1.5% active; Q96RJ0; inhibition, % at 3 µM;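 active = inhibition above a per-plate cutoff, the mean inhibition of test compounds on that plate plus 3 SD, cut at about 49% in these data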
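Test system: RD-HGA16 CHO cells with stable hTAAR1 and Gα16 / Probe or stimulus: EC80 β-phenethylamine stimulus / Times: seeding 17-24 h prior, 75-min 37 °C, 30-min RT dye loading / Detection: Fluo-8 calcium-sensitive fluorescence / Read-out basis: % inhibition scaled between DMSO and EC80 PEA controls / Repeats: singlicate, one well per test compound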
m5-HT2A agonist: mouse HTR2A agonism via beta-arrestin recruitment. P35363. CHO-K1 mHTR2A beta-arrestin complementation, luminescence; percent of 30 µM serotonin response. activation, % at 7.6 µM. 360,000 tested, 0.66% active. AID 624169;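 active = activation above a run cutoff, the mean activation of all tested compounds plus 3 SD, cut at about 14% in these data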
TAAR1 nonsel count: nonselective antagonism, TAAR1 counter-screen; shares compounds with TAAR1 antag; counterscreen cell line, calcium fluorescence, antagonist mode; inhibition, % at 3 µM; 2,400 tested, 77% active; AID 651780; in the data active = inhibition above about 22%;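 note: CHO-Ga16 host cells stimulated with ATP at an EC80 level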
TAAR1 antag conf: confirmation of human TAAR1 antagonists. inhibition, % at 3 µM. TAAR1-expressing cells, fluorescence antagonist read-out. shares compounds with TAAR1 antag. 2,400 tested, 40% active; in the data active = inhibition above about 49%;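 note: CHO-Ga16 host cells challenged with agonist PEA near its EC80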
Ga16 ag counter: nonselective Ga16 agonism, counter-screen; shares compounds with TAAR1 antag; Ga16-expressing cells, calcium fluorescence, agonist counterscreen; activation, % at 3 µM; 2,400 tested, 18% active; in the data active = activation above about 12%
TAAR1 ag count: counter-screen for human TAAR1 antagonists: TAAR1 agonists. shares compounds with TAAR1 antag. hTAAR1 cell line, fluorescence activation, agonist mode. activation, % at 3 µM. 2,400 tested, 2% active. AID 651955; in the data active = activation above about 37%;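 note: CHO cells stably expressing TAAR1 with calcium dye readout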
Each line names hits and unclear results; the compound was inactive in the other large screens (follow-up assays come after a bar, where shown); ! = a repeat was not active.

O=S(=O)(c1cccs1)N1CCCc2nc(-c3ccc(F)cc3)ccc21	TAAR1 antag 53 (no result: MC4R antag cAMP, MC4R barr agon, B2AR ag, m5-HT2A agonist) | TAAR1 nonsel count 33 | TAAR1 antag conf inactive | Ga16 ag counter inactive | TAAR1 ag count inactive
CCC(C)Sc1cc(-c2nc3ccccn3c2NC2CCCCC2)ccc1OC (configuration not stated)	TAAR1 antag 78.5 | TAAR1 nonsel count 42.1 | TAAR1 antag conf 63.1 | Ga16 ag counter inactive | TAAR1 ag count inactive
NNC(=O)CC(=O)NC1(Cc2ccc(O)cc2)CCCCC1	none
COc1ccc(CCNC(=O)CC(=O)N/N=C\c2ccc(OCC(N)=O)cc2)cc1OC	none (no result: B2AR ag)
O=C(/C=C/c1cn(-c2ccccc2)nc1-c1cccs1)NCCN1CCOCC1	TAAR1 antag 52.6 | TAAR1 nonsel count 27.9 | TAAR1 antag conf inactive | Ga16 ag counter inactive | TAAR1 ag count inactive
CCCCNc1c(-c2cccc(SC(C)CC)c2)nc2ccc(Cl)cn12 (configuration not stated)	TAAR1 antag 56.5! | TAAR1 nonsel count inactive | TAAR1 antag conf inactive | Ga16 ag counter inactive | TAAR1 ag count inactive
CC(C)CN1CCC(CN2C(=S)NC[C@@H]2Cc2ccccc2)CC1	none (no result: MC4R antag cAMP, MC4R barr agon, B2AR ag, m5-HT2A agonist)
CCc1ccc(S(=O)(=O)Nc2ccc(O)c3c(=O)cc(-c4ccccc4Cl)oc23)cc1	TAAR1 antag 60.6 | TAAR1 nonsel count inactive | TAAR1 antag conf inactive | Ga16 ag counter inactive | TAAR1 ag count inactive
COc1cc(-c2nnc(SCC(=O)c3ccc(C)cc3)o2)cc(OC)c1OC	TAAR1 antag 54.2 | TAAR1 nonsel count 26.2 | TAAR1 antag conf inactive | Ga16 ag counter inactive | TAAR1 ag count inactive
COc1ccc(/C=C2\CN(Cc3ccccc3)C/C(=C\c3ccc(OC)c(O)c3)C2=O)cc1O	TAAR1 antag 70.6 | TAAR1 nonsel count 29.0 | TAAR1 antag conf 50.6 | Ga16 ag counter inactive | TAAR1 ag count inactive
O=C(CN1C(=O)c2cccnc2Oc2ccc(Cl)cc21)NCCCc1ccccc1	TAAR1 antag 83.7 | TAAR1 nonsel count 31.5 | TAAR1 antag conf 55.8 | Ga16 ag counter inactive | TAAR1 ag count inactive
COc1ccc(CCn2c(C)cc(C(=O)CSc3nc(N)cc(=O)[nH]3)c2C)cc1	TAAR1 antag 51.3 | TAAR1 nonsel count 37.3 | TAAR1 antag conf inactive | Ga16 ag counter inactive | TAAR1 ag count inactive
O=C(Cc1c(Cl)cccc1Cl)OCc1ccccn1	none
O=C(c1[nH]c(C(F)(F)F)nc1-c1ccccc1)N1CCCCC1	none (no result: MC4R antag cAMP, MC4R barr agon, B2AR ag)
CCn1c(SCC(=O)Nc2ccccc2OC)nc2ccccc2c1=O	none
CCc1c(N)nc(N)nc1Nc1ccc(C)c(C)c1	none
CCOc1cc2c(cc1OC)C(c1cccc([N+](=O)[O-])c1)NCC2 (configuration not stated)	TAAR1 antag 106 | TAAR1 nonsel count inactive | TAAR1 antag conf inactive | Ga16 ag counter inactive | TAAR1 ag count inactive
Cc1cncc(NCc2ccc3c(c2)OCO3)n1	none (no result: B2AR ag)
O=C(NCCc1ccc(Cl)cc1)C1CCN(S(=O)(=O)c2cccs2)CC1	TAAR1 antag 61 | TAAR1 nonsel count inactive | TAAR1 antag conf 50 | Ga16 ag counter 16 | TAAR1 ag count inactive
Cc1cc(-c2nc3cccnc3s2)ccc1NS(=O)(=O)c1cccs1	TAAR1 antag 63.3 | TAAR1 nonsel count inactive | TAAR1 antag conf inactive | Ga16 ag counter inactive | TAAR1 ag count inactive
O=C(Nc1ccc(Oc2ccc(NC(=O)c3ccco3)c(NC(=O)c3ccco3)c2)cc1)c1ccco1	TAAR1 antag 61.8 | TAAR1 nonsel count 29.1 | TAAR1 antag conf 55.6 | Ga16 ag counter inactive | TAAR1 ag count inactive
CCCN1CCC(=O)NC1=S	none
CC(C)CN(CC(C)C)S(=O)(=O)N1CCC(C(=O)NCCc2ccc(Cl)cc2)CC1	TAAR1 antag 49 | TAAR1 nonsel count 32 | TAAR1 antag conf 53 | Ga16 ag counter inactive | TAAR1 ag count inactive
Cc1cc(C)n(-c2ccc(C(=O)OCC(=O)NC(c3ccccc3)c3ccccc3)cc2)n1	MC4R barr agon 9.3, TAAR1 antag 66.4 | TAAR1 nonsel count 26.7 | TAAR1 antag conf 51.7 | Ga16 ag counter inactive | TAAR1 ag count inactive
COC(=O)[C@]12C[C@H](CC(=O)NCCCN3CCCC3=O)C(=O)N(Cc3ccc4c(c3)OCO4)C1=C[C@H](C(C)(C)C)O[C@@H]2C	none (no result: MC4R antag cAMP, MC4R barr agon, B2AR ag, m5-HT2A agonist)
Cc1nn(-c2ccccc2)c(C)c1NC(=O)COC(=O)c1ccc(Cl)c(N)c1	TAAR1 antag 71.9 | TAAR1 nonsel count 30.2 | TAAR1 antag conf 49.7 | Ga16 ag counter 12.0 | TAAR1 ag count inactive
O=C(NCCn1cc(SCc2ccccc2)c2ccccc21)c1c(F)cccc1F	TAAR1 antag 85.4 | TAAR1 nonsel count 32.2 | TAAR1 antag conf inactive | Ga16 ag counter inactive | TAAR1 ag count inactive
COc1ccc(-c2ccc3c(n2)CCCN3S(=O)(=O)c2cccs2)cc1	TAAR1 antag 81 (no result: MC4R antag cAMP, MC4R barr agon, B2AR ag, m5-HT2A agonist) | TAAR1 nonsel count 42 | TAAR1 antag conf 64 | Ga16 ag counter inactive | TAAR1 ag count inactive
COc1ccc(C(=O)Nc2cccc(NC(=O)c3cccs3)c2)cc1OC	TAAR1 antag 62 | TAAR1 nonsel count 26 | TAAR1 antag conf inactive | Ga16 ag counter inactive | TAAR1 ag count inactive
Cc1nn(-c2ccccc2)c(C)c1NC(=O)COC(=O)CCCOc1ccccc1	TAAR1 antag 56.5 | TAAR1 nonsel count inactive | TAAR1 antag conf inactive | Ga16 ag counter inactive | TAAR1 ag count inactive
O=C(O)[C@H]1CCCC[C@H]1C(=O)NCCNC(=O)[C@@H]1CCCC[C@@H]1C(=O)O	none
CCc1ccc2c(c1)cc(CN(C(=S)Nc1ccccc1)C1CC1)c1nnnn12	none
CCc1ccc2c(CN3CCC(C(=O)OC)CC3)cc(=O)oc2c1	none
O=C(COC(=O)c1cccnc1Cl)Nc1nc(-c2ccccc2)cs1	TAAR1 antag 68 | TAAR1 nonsel count 33 | TAAR1 antag conf inactive | Ga16 ag counter 12 | TAAR1 ag count inactive
